Shown are actives, neighbours in structure and some others; about 2.1% of the full set was active somewhere.
H9c2 protect: myocardial damage modulation in H9c2 cells; protection from H2O2 cell death, % at 20 µM; H9c2 cardiomyocytes, H2O2 injury protection, ATPLite, 2 h; 360,000 tested, 0.63% active;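 active = compounds giving at least 50% protection of heart cells from peroxide-induced death in the single-dose screen, raw or plate-pattern-corrected value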;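 also: 0% = DMSO wells with peroxide and 100% = DMSO wells without peroxide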
HKDC1 inh: inhibitors of human hexokinase HKDC1. Q2TB90. recombinant HKDC1, G6PDH/diaphorase resazurin coupled fluorescence. inhibition, % at 20 µM. 340,000 tested, 0.16% active. AID 493160;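 active = inhibition above about 35% when tested at 20 µM, limit read from the data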;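 also: plate controls were DMSO wells with enzyme for no effect and DMSO wells lacking enzyme for full effect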
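Material – in-house recombinant HK5 (HKDC1) enzyme · Quantity – HKDC1 at 5 µg/mL · Buffer or medium – pH 8.0 Tris buffer with 10 mM MgCl2 · Reagent – glucose with 1 mM ATP · Dosing – single 20 µM dose · Times – reaction time 90 min, room temperature, protected from light · Technique – resorufin fluorescence at 613 nm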
PfGluPho inh: PfG6PD (Plasmodium falciparum) enzyme inhibition; AID 504690; PfGluPho enzyme, NADPH resazurin-diaphorase fluorescence; inhibition, % at 20 µM; 350,000 tested, 0.78% active;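 active = inhibition reaching at least a set limit at 20 µM in the primary screen, cut at about 59% in these data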;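 also: 0% = DMSO wells with substrate and 100% = DMSO wells lacking glucose-6-phosphate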
B2AR ag: activates human beta-2 adrenergic receptor causing internalization. P07550. Am2.2-beta2AR cells, FAP receptor internalization, flow cytometry. response, % (no concentration beside the values). 340,000 tested, 0.43% active;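 active = response above a set limit, near 3 SD of response in nonfluorescent compounds, cut at about 42% in these data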
Target sequence (P07550 whole entry, looked up): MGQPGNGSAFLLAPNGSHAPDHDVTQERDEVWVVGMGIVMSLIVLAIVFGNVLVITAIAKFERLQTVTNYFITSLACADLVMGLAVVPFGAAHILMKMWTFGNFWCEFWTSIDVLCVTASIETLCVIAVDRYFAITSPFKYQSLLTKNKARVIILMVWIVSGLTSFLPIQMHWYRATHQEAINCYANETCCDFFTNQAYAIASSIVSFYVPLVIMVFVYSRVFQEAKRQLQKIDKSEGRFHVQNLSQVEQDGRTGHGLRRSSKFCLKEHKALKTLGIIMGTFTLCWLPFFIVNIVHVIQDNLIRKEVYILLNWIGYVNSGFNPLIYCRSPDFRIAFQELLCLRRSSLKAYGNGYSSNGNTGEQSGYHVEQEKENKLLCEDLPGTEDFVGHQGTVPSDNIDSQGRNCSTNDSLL
UCH37 DUB inh: inhibitors of human deubiquitinating enzyme UCH37; Q9Y5K5; purified proteasome/UCH37, Ub-AMC cleavage fluorescence; inhibition, % (test concentration not listed); 330,000 tested, 0.33% active; AID 588478;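 active = mean inhibition over replicate wells above about 20%, limit read from the data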;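 also: 0% = compound-free wells with enzyme and 100% = wells lacking proteasome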
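Test system – human UCH37 enzyme supplied as purified proteasome complex · Incubation – 30 min preincubation with enzyme, 25 min cleavage at room temperature · Detection – AMC fluorescence from Ub-AMC cleavage, excitation 355 nm, emission 460 nm · Benchmarks – no-proteasome wells (full inhibition) and compound-free wells (no inhibition)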
aDG glyco up: increases alpha dystroglycan glycosylation | 360,000 tested, 0.22% active | activation, % at 10 µM | Pro5-aDG cells, alpha-DG glycosylation AlphaScreen (IIH6); 0% Pro5, 100% B10-LARGE cell signal;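 active = activation of at least 8% versus controls, or a plate z-score of at least 8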;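 also: Pro5 are CHO cells carrying HIG-tagged alpha-DG that lacks glycosylation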
Active calls of the source: *; . = no result given.

SMILES	H9c2 protect	HKDC1 inh	PfGluPho inh	B2AR ag	UCH37 DUB inh	aDG glyco up
COc1ccc(CC2(CO)CCN(CC3=Cc4cc(Cl)ccc4OC3)CC2)cc1	-23	-4	13	7	-1	13*
O=C(COc1ccc2c3c(c(=O)oc2c1)CCC3)Nc1ccccn1	-1	0	-4	61*	-7	0
Cn1c(C(=O)NCc2ccc3c(c2)OCO3)cc2sccc21	4	-3	20	1	4	0
COc1ccc(C(OCC(O)CNCCc2ccccc2)c2ccc(OC)cc2)cc1 (stereo not given)	-5	1	-5	32	2	0
NC1=NC(=Nc2ccc(Cl)cc2)c2ccccc21	3	5	6	-4	5	0
CN1c2ccsc2C(=NNc2ccccc2)CS1(=O)=O	.	.	.	.	4	.
C[C@@H]1ON(C)[C@H]2C[C@H]3c4[nH]c5ccc(-c6ccc7c(c6)OCO7)cc5c4CCN3C[C@@H]12	62*	.	20	.	.	0
O=C(CSCc1ccc(Cl)cc1)NN=Cc1c(Cl)cccc1Cl	.	.	.	.	1	.
COc1cccc(/C=N/NC(=O)c2cc(-c3ccccn3)nc3ccccc23)c1O	58*	-27	-27	12	.	1
CCOC(=O)c1c(-c2cccc3ccccc23)csc1NC(=O)C1C2CCC(O2)C1C(=O)O (stereo not given)	4	-3	-21	1	1	0
CC1=CC(=NOS(=O)(=O)c2ccccc2)C(C)=CC1=O	.	.	.	.	4	.
O=C(CSc1nc2ccccc2c(=O)[nH]1)N1CCCCC1	71*	1	-10	4	6	0
CCN(CC)CCNc1ncnc2c1sc1nc(N3CCOCC3)c3c(c12)CCCC3	-26	19	30	25	-7	0
Cc1csc(SCc2nc3sc4c(c3c(=O)[nH]2)CCC4)n1	52*	4	-11	-7	0	0
CC(C)(C)c1cc[n+](-c2[nH]c(=O)sc2C=N/N=C(\[O-])c2cccnc2)cc1	.	.	.	.	21*	.
CCCCn1c(N)c(Br)c(=O)[nH]c1=O	55*	-6	3	-3	3	0
COc1ccc(C=NNC(=O)c2ccc(Cn3cc([N+](=O)[O-])cn3)o2)cc1O	.	.	.	.	13	.
Cc1ccc(N=C2NC(=O)CS2)cc1	2	-3	-7	-6	2	0
O=C(CSc1nc2ccccc2c(=O)[nH]1)c1ccccc1	51*	3	12	-5	5	0
Cn1c(=O)c2c(nc(CN3CCN(Cc4ccccc4)CC3)n2Cc2cccc(Cl)c2)n(C)c1=O	12	1	18	-1	6	4
CCCN1C(=O)C2(C(C(=O)c3ccc(C)o3)=C(O)C(=O)N2CCCN2CCOCC2)c2ccccc21 (stereo not given)	6	3	2	7	21*	0
Cn1c(=O)cc(C(=O)NN=Cc2ccc(F)cc2)[nH]c1=O	.	.	.	.	9	.
CC(=NNC(=O)CNC(=O)C(c1ccccc1)c1ccccc1)c1ccc(C)cc1	.	.	.	.	0	.
Cc1ccccc1OCC(O)Cn1c(Br)nc2c1c(=O)[nH]c(=O)n2C (stereo not given)	41	-13	-7	-9	1	1
CCOC(=O)COc1ccccc1C=NO	.	.	.	.	3	.
SMILES	H9c2 protect	HKDC1 inh	PfGluPho inh	B2AR ag	UCH37 DUB inh	aDG glyco up
O=C(COC(=O)Cc1n[nH]c(=O)c2ccccc12)Nc1ncc(Cl)cc1Cl	67*	0	5	-5	5	2
COc1cc(C(=O)Nc2ccc(NC(=O)c3ccco3)nc2)cc(OC)c1OC	52*	-7	4	-4	3	0
CCOc1ccc2nc(N=NC3=C(O)CC(C)(C)CC3=O)sc2c1	51*	-12	8	6	10	2
CCOC(=O)C1=C(C)n2c(sc(=Cc3cccc([N+](=O)[O-])c3)c2=O)=NC1c1ccc(O)c(OC)c1 (stereo not given)	.	.	.	.	2	.
Cc1cccc(C)c1-n1c(C)cc(C=NNC(=O)c2ccncc2)c1C	.	.	.	.	9	.
Cn1cc(C(=O)N/N=C/c2c(O)ccc3ccccc23)ccc1=O	71*	-6	-35	5	.	1
O=S(=O)(NN=Cc1ccccc1OCc1ccc(Cl)cc1)c1ccccc1	.	.	.	.	3	.
CN(C)C=NC(=O)c1[nH]c2ccc(Cl)cc2c1-c1ccccc1	-2	6	20	49*	-64	0
O=C(Cc1n[nH]c(=O)c2ccccc12)OCC(=O)c1ccccc1	61*	-1	-1	0	.	0
COc1ccc(OC)c(-c2csc(NC(=O)COC(=O)c3ccc(NC(=O)CC#N)cc3)n2)c1	12	0	-5	42*	-3	0
CC(=NNC(=O)c1cccs1)c1cccc(NC(=O)C2CC2)c1	.	.	.	.	-4	.
O=C(NN=Cc1cccs1)c1cccnc1	.	.	.	.	6	.
C=C1C(=O)C23C(O)C1CCC2C12CCCC(C)(COC(C)=O)C1C(O)C3(O)OC2 (stereo not given)	-20	-3	56	58*	.	0
Cc1cc2ncn(/N=C/c3cccnc3)c2cc1C	12	7	-3	-8	.	0
O=C1C(=O)c2ccc(-c3ccccc3)cc2-c2ccccc21	-24	30	53	61*	-88	-1
CCOc1ccccc1NC(=O)c1cc(=O)c2ccccc2o1	-2	-5	0	-1	-20	0
CCc1nnc(NC(=O)CCC(=O)N2CCN(C3c4ccccc4-c4ccccc43)CC2)s1	61*	5	-38	16	2	0
COc1ccc(CCNC(=O)COC(=O)c2ccc([N+](=O)[O-])o2)cc1	26	-1	19	3	18	0
CCN(CC)c1ccc(C(=O)N2CCN(Cc3ccccc3)CC2)cc1	8	-7	-1	1	0	0
CSc1nc2c(c(=O)[nH]c(=O)n2C)n1Cc1ccc(Cl)cc1	32	-2	65*	6	1	0
CCN1C/C(=C/c2cccc([N+](=O)[O-])c2)C(=O)/C(=C/c2cccc([N+](=O)[O-])c2)C1	-1	22	21	87*	2	0
Cc1ccc(S(=O)(=O)c2cc(Nc3ccccc3)ccc2O)cc1	7	5	17	3	-3	0
CC(=O)N(C)C1=C(N2CCOCC2)C(=O)c2ccccc2C1=O	-17	11	42	1	22*	5.5*
CCC[n+]1c(C)sc2c3c(ccc21)CCCC3	-32	3	35	7	7	6.9*
Cc1ccnc(N=Cc2c(O)ccc3oc4c(c23)CCCC4)c1	.	.	.	.	3	.
Cc1ccsc1C=NN=C1C(=O)Nc2ccccc21	.	.	.	.	2	.
COc1cc(C=NN=Cc2c[nH]c(=O)c(C#N)c2Nc2ccccc2)ccc1O	.	.	.	.	4	.
